Legend:
[1] = test system: Cavia porcellus; assay: Histamine induced lethality, at 30-min pretreatment time when 30 mg/kg compound was administered intra peritoneally in guinea pigs; assay type: functional
[2] = molecular target: Histamine H1 receptor (Cavia porcellus) (UniProt P31389); assay: Histamine induced lethality, at 30-min pretreatment time of 3 mg/kg i.p. in guinea pigs.; assay type: functional, organism-based; set-up: dose 3 mg/kg; settings: at 3 mg/kg
[3] = test system: Felis catus; assay: The compound dose required for 50% block of H1 histamine activity, when administarted intra venously in cats; assay type: functional
Outline: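 Cats given test compound iv (0.001-20 mg/kg), with blood pressure recorded continuously. Histamine 0.5 μg/kg iv was given to induce hypotension, before and 5, 10 and 20 min after each dose. The antihistaminic dose was the one inhibiting the histamine response by >50%. Values are mean ± SD over the number of experiments per compound.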

[4] = test system: Felis catus; assay: The compound dose required to elicit marked cortical slowing and spindling, when administarted intra venously in cats; assay type: functional
Outline: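 Cats given test compound iv (0.001-20 mg/kg), with spontaneous EEG inspected after each dose for cortical slowing, synchrony and spindle-type activity. The sedative dose was the one producing marked slowing and spindling (synchrony). Values are mean ± SD over the number of experiments per compound.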

[5] = test system: Cavia porcellus; assay: Histamine induced lethality, at 60-min pretreatment time when 1 mg/kg compound was administered perorally in guinea pigs; assay type: functional; settings: route oral
[6] = test system: Cavia porcellus; assay: Histamine induced lethality, at 60-min pretreatment time when 3 mg/kg compound was administered perorally in guinea pigs; assay type: functional; settings: route oral
[7] = test system: Cavia porcellus; assay: Histamine induced lethality, at 60-min pretreatment time when 30 mg/kg compound was administered perorally in guinea pigs; assay type: functional; settings: route oral
[8] = test system: Cavia porcellus; assay: Histamine induced lethality, at 60-min pretreatment time when 0.3 mg/kg compound was administered perorally in guinea pigs; assay type: functional; settings: route oral
[9] = organism: Cavia porcellus; assay: Effective dose that protects guinea pigs against histamine induced lethality at 6 hours pretreatment time; assay type: functional
Outline: (§1)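 Survival at 24 h after challenge was scored as protection. Groups of 5–10 animals per treatment; ED50 was calculated by the Litchfield–Wilcoxon method or by computer probit analysis.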

[10] = molecular target: Histamine H1 receptor (Cavia porcellus) (UniProt P31389); assay: Histamine induced lethality, at 60-min pretreatment time of 0.1 mg/kg p.o. in guinea pigs.; assay type: functional, organism-based; set-up: dose 0.1 mg/kg; settings: at 0.1 mg/kg
[11] = organism: Cavia porcellus; assay: Effective dose that protects guinea pigs against histamine induced lethality, at 1 hour pretreatment time; assay type: functional; outline: as §1

Chain of Histamine H1 receptor (Cavia porcellus) (P31389 whole entry): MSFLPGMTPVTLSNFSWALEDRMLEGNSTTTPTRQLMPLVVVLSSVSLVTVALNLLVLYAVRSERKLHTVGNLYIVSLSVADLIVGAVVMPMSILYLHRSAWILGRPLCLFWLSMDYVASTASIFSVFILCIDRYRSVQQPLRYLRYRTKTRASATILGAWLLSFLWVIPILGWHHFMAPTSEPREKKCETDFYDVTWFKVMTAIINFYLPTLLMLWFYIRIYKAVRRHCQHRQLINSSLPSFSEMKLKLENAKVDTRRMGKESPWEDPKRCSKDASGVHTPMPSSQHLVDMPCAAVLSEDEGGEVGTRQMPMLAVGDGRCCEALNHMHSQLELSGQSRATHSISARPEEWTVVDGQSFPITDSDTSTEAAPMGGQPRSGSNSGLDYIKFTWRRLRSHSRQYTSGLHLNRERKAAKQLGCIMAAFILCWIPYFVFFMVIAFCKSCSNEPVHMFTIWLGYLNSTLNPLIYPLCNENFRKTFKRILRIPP

Compound: CN1CCN(CCC2CN(C)C(=S)c3cccnc3O2)CC1 (configuration not stated)
- survival at 30 mg/kg [1]: 100%
- Survival [2]: 0%

Compound: COc1ccc(CCN2CCC(Nc3nc4ccccc4n3Cc3ccc(F)cc3)CC2)cc1 [ASTEMIZOLE]
- Dose [3]: 0.43 mg/kg
- Dose [4]: 8 mg/kg

Compound: CCN(C)CCC1CN(C)C(=S)c2cccnc2O1 (configuration not stated)
- survival at 1 mg/kg [5]: 0%
- survival at 3 mg/kg [6]: 60%
- survival at 30 mg/kg [7]: 100%

Compound: CN(C)CCC1CN(C)C(=S)c2ccc(Cl)cc2O1 (configuration not stated)
- survival at 0.3 mg/kg [8]: 0%
- survival at 1 mg/kg [5]: 0%
- survival at 3 mg/kg [6]: 100%
- survival at 30 mg/kg [7]: 100%

Compound: CN(C)CC1CN(C)C(=S)c2cccnc2O1 (configuration not stated)
- survival at 30 mg/kg [1]: 0%

Compound: CCN1CC(CCN(C)C)N(C)c2ccccc2C1=O (configuration not stated)
- survival at 30 mg/kg [1]: 0%

Compound: CN(C)CCC1CN(C)C(=S)c2cc3ccccc3nc2O1 (configuration not stated)
- survival at 0.3 mg/kg [8]: 100%
- ED50 [9]: 2.9 mg/kg
- Survival [10]: 67%
- ED50 [11]: 0.1 mg/kg

Compound: CN(C)CCC1CN(C)C(=S)c2cc(Br)ccc2O1 (configuration not stated)
- survival at 1 mg/kg [5]: 0%
- survival at 3 mg/kg [6]: 67%
- survival at 30 mg/kg [7]: 100%

Compound: CC(=O)Nc1ccc2c(c1)C(=S)N(C)CC(CCN(C)C)O2 (configuration not stated)
- survival at 0.3 mg/kg [8]: 0%
- survival at 3 mg/kg [6]: 100%

Compound: CN1CC(CCN2CCC2)Oc2ccc(C(F)(F)F)cc2C1=S (configuration not stated)
- survival at 3 mg/kg [6]: 33%
- survival at 30 mg/kg [7]: 100%

Compound: CN(C)CCC1CN(C)C(=O)c2c(cncc2N(C)C)O1 (configuration not stated)
- survival at 30 mg/kg [1]: 0%

Compound: CC(CN(C)C)C1CN(C)C(=O)c2cccnc2O1 (configuration not stated)
- survival at 30 mg/kg [1]: 67%
- Survival [2]: 0%

Compound: CN(C)CCC1CN(C)C(=S)c2cc([N+](=O)[O-])ccc2O1 (configuration not stated)
- survival at 0.3 mg/kg [8]: 33%
- survival at 3 mg/kg [6]: 67%

Compound: CC(CC1CN(C)C(=O)c2cccnc2O1)N(C)C (configuration not stated)
- survival at 30 mg/kg [1]: 100%
- Survival [2]: 0%

Compound: Cc1nc2c(cc1Cl)C(=S)N(C)CC(CCN(C)C)O2 (configuration not stated)
- survival at 0.3 mg/kg [8]: 67%
- Survival [10]: 67%

Compound: CN1CC(CCN2CCC2)Oc2ncc(Br)cc2C1=S (configuration not stated)
- ED50 [9]: 0.1 mg/kg
- survival at 1 mg/kg [5]: 60%
- Survival [10]: 60%
- survival at 3 mg/kg [6]: 100%
- ED50 [11]: 0.09 mg/kg

Compound: CN1CC(CCN2CCCC2)Oc2ncc(Cl)cc2C1=S (configuration not stated)
- survival at 0.3 mg/kg [8]: 100%
- Survival [10]: 40%
- ED50 [11]: 0.12 mg/kg

Compound: CN1CC(CCn2ccnc2)Oc2ncccc2C1=S (configuration not stated)
- survival at 30 mg/kg [1]: 100%
- Survival [2]: 0%

Compound: CN(C)CCC1CN(C)C(=S)c2cc(Br)cnc2O1 (configuration not stated)
- ED50 [9]: 2 mg/kg
- Survival [10]: 100%
- ED50 [11]: 0.05 mg/kg

Compound: CN1CC(CCn2cccn2)Oc2ncccc2C1=S (configuration not stated)
- survival at 30 mg/kg [1]: 33%

Compound: CCOC(=O)N1CCC(=C2c3ccc(Cl)cc3CCc3cccnc32)CC1 [LORATADINE]
- Dose [3]: 0.43 mg/kg
- Dose [4]: 20 mg/kg

Compound: CN1CC(CCN2CCC2)Oc2ncccc2C1=S (configuration not stated)
- ED50 [9]: 1 mg/kg
- Survival [10]: 100%
- ED50 [11]: 0.04 mg/kg

Compound: CN(C)CCC1(C)CN(C)C(=S)c2cccnc2O1 (configuration not stated)
- survival at 0.3 mg/kg [8]: 67%
- ED50 [9]: 6 mg/kg
- survival at 1 mg/kg [5]: 100%
- Survival [10]: 40%
- ED50 [11]: 0.12 mg/kg

Compound: CCN1CC(CCN(C)C)Oc2ncccc2C1=S (configuration not stated)
- survival at 1 mg/kg [5]: 33%
- survival at 3 mg/kg [6]: 100%

Compound: CN1CC(CCCN)Oc2ncccc2C1=S (configuration not stated)
- survival at 30 mg/kg [1]: 67%

Compound: CCN(CC)CCC1CN(C)C(=S)c2cc(Cl)cnc2O1 (configuration not stated)
- survival at 0.3 mg/kg [8]: 20%
- survival at 3 mg/kg [6]: 100%
- ED50 [11]: 0.39 mg/kg

Compound: CN(C)CCC1CN(C)C(=S)c2ccncc2O1 (configuration not stated)
- survival at 0.3 mg/kg [8]: 0%
- survival at 1 mg/kg [5]: 100%

Compound: CN(C)CCC1CN(C)C(=O)c2cccnc2O1 (configuration not stated)
- survival at 1 mg/kg [5]: 20%
- survival at 3 mg/kg [6]: 100%
- ED50 [11]: 1.05 mg/kg

Compound: CN1CC(CCCN)Oc2ncccc2C1=O (configuration not stated)
- survival at 30 mg/kg [1]: 100%
- Survival [2]: 0%

Compound: CN1CC(CC[N+](C)(C)C)Oc2ncccc2C1=S (configuration not stated)
- survival at 30 mg/kg [1]: 100%
- Survival [2]: 0%

Compound: CN(CCC1CN(C)C(=S)c2cc(Br)cnc2O1)Cc1ccccc1 (configuration not stated)
- survival at 1 mg/kg [5]: 0%
- survival at 3 mg/kg [6]: 100%

Compound: CN(C)CCC1CN(C)C(=S)c2cc(N)ccc2O1 (configuration not stated)
- survival at 1 mg/kg [5]: 0%
- survival at 3 mg/kg [6]: 100%

Compound: CCN(CC)CCC1CN(C)C(=S)c2cccnc2O1 (configuration not stated)
- survival at 1 mg/kg [5]: 33%
- survival at 3 mg/kg [6]: 67%

Compound: CN(CCC1CN(C)C(=S)c2cc(Cl)cnc2O1)Cc1ccccc1 (configuration not stated)
- survival at 0.3 mg/kg [8]: 60%
- survival at 3 mg/kg [6]: 100%
- ED50 [11]: 0.9 mg/kg

Compound: CN(C)CCC1CN(Cc2ccccc2)C(=S)c2cccnc2O1 (configuration not stated)
- survival at 1 mg/kg [5]: 0%
- survival at 3 mg/kg [6]: 100%

Compound: CN1CC(CCN(Cc2ccccc2)Cc2ccccc2)Oc2ncccc2C1=S (configuration not stated)
- survival at 30 mg/kg [1]: 0%

Compound: CN(C)CC1CN(C)C(=O)c2cccnc2O1 (configuration not stated)
- survival at 30 mg/kg [1]: 0%

Compound: CNCCC1CN(C)C(=S)c2cc(Cl)cnc2O1 (configuration not stated)
- survival at 0.3 mg/kg [8]: 0%
- survival at 3 mg/kg [6]: 100%

From ChEMBL document CHEMBL1124606, “Benzo- and pyrido-1,4-oxazepin-5-ones and -thiones: synthesis and structure-activity relationships of a new series of H1 antihistamines” (1989)
